One block for each compound: values may come before it.
Tests used:
[1] = tested on: MRCKβ; type: cell-based, human; conditions: MDA MB 231 cells, inducible kinase domains, 60 minutes
Outline: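 MDA MB 231 cells with doxycycline-inducible MRCKβ, ROCK1 or ROCK2 kinase domains were plated at 1.1×10⁵/well. After 24 h, 1 µg/ml doxycycline was given for 18 h, then test compound for 60 min. Lysis was in 50 mM Tris-HCl pH 7.4, 0.5% SDS with phosphatase inhibitors. pMLC2 was measured by quantitative western blot; mean ± SEM of 3-4 independent replicates.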

[2] = molecular target: T1, DMPK (Homo sapiens, UniProt Q09013); assay: Kinase selectivity profiling, 115 kinase panel; type: binding; conditions: 1 µM compound
T1 sequence (Q09013 1-629): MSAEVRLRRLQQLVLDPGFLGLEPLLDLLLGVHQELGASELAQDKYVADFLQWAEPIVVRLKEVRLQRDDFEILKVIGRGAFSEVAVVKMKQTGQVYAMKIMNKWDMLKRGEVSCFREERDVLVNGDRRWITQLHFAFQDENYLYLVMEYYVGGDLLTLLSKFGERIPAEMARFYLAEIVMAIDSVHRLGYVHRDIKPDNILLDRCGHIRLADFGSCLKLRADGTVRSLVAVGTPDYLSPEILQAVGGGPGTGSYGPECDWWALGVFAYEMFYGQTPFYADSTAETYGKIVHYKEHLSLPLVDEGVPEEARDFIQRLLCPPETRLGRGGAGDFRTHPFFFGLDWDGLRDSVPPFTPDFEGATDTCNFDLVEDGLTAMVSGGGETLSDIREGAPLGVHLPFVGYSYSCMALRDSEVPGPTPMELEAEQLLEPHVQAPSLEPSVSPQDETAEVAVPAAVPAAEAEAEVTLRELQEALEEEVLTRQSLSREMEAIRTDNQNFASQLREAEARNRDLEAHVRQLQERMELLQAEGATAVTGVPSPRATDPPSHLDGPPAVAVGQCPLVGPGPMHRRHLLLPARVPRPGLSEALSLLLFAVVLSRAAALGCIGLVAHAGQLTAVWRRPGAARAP

[3] = tested on: ROCK1; assay: Kinase selectivity profiling, 115 kinase panel; type: biochemical; conditions: 1 µM compound; apparent Km for ATP
[4] = tested on: ROCK2; assay: Kinase selectivity profiling, 115 kinase panel; type: biochemical; conditions: 1 µM compound; apparent Km for ATP
[5] = tested on: CDK2/Cyclin A; assay: Kinase selectivity profiling, 115 kinase panel; type: biochemical; conditions: 1 µM compound
[6] = tested on: CDK9/Cyclin K; assay: Kinase selectivity profiling, 115 kinase panel; type: biochemical; conditions: 1 µM compound
[7] = tested on: CDK9/Cyclin T1; assay: Kinase selectivity profiling, 115 kinase panel; type: biochemical; conditions: 1 µM compound
[8] = tested on: PKCα; assay: Kinase selectivity profiling, 115 kinase panel; type: biochemical; conditions: 1 µM compound
[9] = tested on: TSSK1 (STK22D); assay: Kinase selectivity profiling, 115 kinase panel; type: biochemical; conditions: 1 µM compound
[10] = tested on: MRCKβ; assay: Out-sourced dose-response kinase assays; type: biochemical; conditions: Cheng-Prusoff equation
[11] = molecular target: T1, DMPK; assay: Competitive LanthaScreen Eu TR-FRET kinase binding assay; conditions: read-out: Kd DMPK; displacement of fluorescent tracer; Cheng-Prusoff equation
[12] = tested on: MRCKβ; assay: In-house kinase assay Ki compared with out-sourced values; type: biochemical
[13] = tested on: 757 cancer cell lines; assay: Cancer cell line screen; type: cell-based, human; conditions: 72 hours, up to 10 µM, p<0.05
Outline: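 757 human cancer cell lines spanning 45 cancer types were seeded in 1536-well plates and exposed to a 7-point, half-log dilution series of test compound with a top concentration of 10 μM.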

[14] = tested on: MRCKα; assay: MRCKα pS1003 western blot in HEK293 cells expressing FLAG-MRCKα; type: cell-based, human; conditions: 2 hours
Outline: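 HEK293 cells were transfected with 10 μg pEF-FLAG-MRCKα using a lipid reagent. After 48 h, they were treated 2 h with DMSO, 3 μM or 1 μM test compound. Cells were washed in PBS and lysed in 1% SDS, 50 mM Tris-HCl pH 7.4. Lysates were shredded and analysed by SDS-PAGE and western blot for MRCKα pS1003.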

[15] = tested on: MRCKα; assay: In vitro MRCKα autophosphorylation and MLC2 phosphorylation assay; type: biochemical; conditions: dephosphorylated immunoprecipitated FLAG-MRCKα
Outline: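 FLAG-MRCKα (wild type, K106M or S1003A) was expressed in HEK293 for 2 days and immunoprecipitated on beads. They were incubated with lysate of IPTG-induced bacteria expressing MLC2, with western blot read-out.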

[16] = tested on: MLC2 phosphorylation in SCC12 cells; assay: MLC2 phosphorylation in SCC12 cells; type: cell-based, human
Outline: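 SCC12 cells were plated at 5×10⁵ per well of a 6-well plate. After 24 h, they were treated 2 h with DMSO or a dose range of test compound. Cells were washed in PBS, lysed in 1% SDS, 50 mM Tris-HCl pH 7.4, shredded, and analysed by SDS-PAGE western blotting for MLC2 phosphorylation.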

[17] = tested on: SCC12 cells; assay: SCC12 cell viability; type: cell-based, human; conditions: 24 hour treatment
[18] = tested on: SCC12 cells; assay: Operetta high content morphology analysis; type: cell-based, human; conditions: 2 hours
Outline: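 SCC12 cells were seeded at 1.5×10⁴ per 96-well and grown 24 h, then treated 2 h with DMSO or a dose range of test compound. Fixation was 4% PFA for 15 min, permeabilisation 0.5% Triton X-100 for 15 min, blocking 1% BSA for 30 min. Staining used phalloidin, DAPI and a whole-cell stain, followed by automated high-content imaging and morphology analysis.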

[19] = tested on: SCC12 cells; assay: Phalloidin F-actin immunofluorescence; type: cell-based, human; conditions: SCC12, 1 µM
Outline: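 SCC12 cells on glass coverslips were grown overnight, then given medium with 1 μM test compound or DMSO. Cells were fixed in 4% paraformaldehyde/PBS for 15 min and permeabilised with 0.5% Triton X-100 for 5 min. F-actin was stained with Alexa 488 phalloidin, mounted with DAPI and imaged by confocal microscopy.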

[20] = tested on: SCC12 cells; assay: Random migration; type: cell-based, human; conditions: SCC12, 0.4 μM, 6 hours
Outline: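 SCC12 cells were plated at 2×10⁴ per well of an image-lock 96-well plate. After 24 h, medium was changed to DMSO or 0.4 μM test compound. Individual cells were tracked over 6 h to give accumulated distance, Euclidean distance, velocity and directionality. Data are mean ± SEM of 120 cells; two-tailed unpaired t-tests.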

[21] = tested on: SCC12 cells; assay: SCC12 organotypic invasion assay; type: cell-based, human; conditions: SCC12, 0.4 μM, relative to DMSO vehicle
[22] = Skin and blood concentrations after topical application to FVB mice; type: in vivo; conditions: FVB mouse
Outline: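 FVB mice received topical test compound in 80% (v/v) DMSO under several regimens: once at 10 μg or 25 μg; 4 × 25 μg over 2 days; or 8 × 25 μg (4 days on, 2 off, 4 on), with vehicle controls. Mice were culled 2, 4, 8 or 24 h after the final dose. Skin and blood concentrations were measured by a contract laboratory; mean ± SD from 3 mice per condition.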

[23] = tested on: MRCKα pS1003; assay: MRCKα pS1003 staining of mouse skin after topical treatment; type: in vivo; conditions: FVB mouse, topical 4 X 25 µg over 2 days
Outline: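 FVB mice (5 per group) received topical 25 μg test compound in 50 μL 80% (v/v) DMSO, or 50 μL vehicle. Four applications were given over 2 days. Mice were culled 2 h after the final treatment, and skin was taken for MRCKα pS1003 staining.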

[24] = tested on: skin papillomas; assay: DMBA/TPA two-stage chemical carcinogenesis model of SCC; type: in vivo, mouse; conditions: topical 25 μg 5 times per week for 14 weeks
Outline: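 40 FVB mice received topical DMBA 25 μg in acetone on day 1. From day 5 they received TPA 4.7 μg in acetone three times weekly. From day 5, groups of 20 also got test compound 25 μg in 50 μL 80% DMSO or vehicle, 5 times/week for 14 weeks. Tumour size and number were recorded weekly, blinded. Culling was at 12 mm papilloma diameter. Data are mean ± SD, 20 mice.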

[25] = Skin and blood concentrations at DMBA/TPA experimental endpoint; type: in vivo, mouse; conditions: DMBA/TPA mice, topical 25 μg 5 times per week
Outline: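 DMBA/TPA-initiated and promoted FVB mice were dosed topically with test compound 25 μg in 50 μL 80% (v/v) DMSO, 5 times per week. Skin and blood compound concentrations were measured by a contract laboratory at study end.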

[26] = tested on: MRCKα pS1003; assay: MRCKα pS1003 immunohistochemistry in DMBA/TPA treated skin and papillomas; type: in vivo, mouse; conditions: DMBA/TPA mice, topical 25 μg 5 times per week
Outline: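 Skin sections from DMBA/TPA mice dosed topically with 25 μg test compound in 80% DMSO or vehicle were stained for MRCKα pS1003. Normal skin and papilloma areas were selected, cells auto-detected and cytoplasmic intensity measured. Histoscore = %low×100 + %medium×200 + %high×300. Data are mean ± SD from 19 mice per group; two-tailed unpaired t-tests.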

[27] = tested on: PKCγ; assay: Kinase selectivity profiling, 115 kinase panel; type: biochemical; conditions: 1 µM compound; apparent Km for ATP
[28] = tested on: MLC2 phosphorylation in SCC12 cells; conditions: cited from earlier work
[29] = tested on: SCC12 cells; conditions: cited from earlier work
[30] = topical 25 µg twice per day for 2 days

inhibition of DMPK [2]: > 75%
inhibition of ROCK1 [3]: > 75%
inhibition of ROCK2 [4]: > 75%
inhibition of CDK2/Cyclin A [5]: > 75%
inhibition of CDK9/Cyclin K [6]: > 75%
inhibition of CDK9/Cyclin T1 [7]: > 75%
inhibition of PKCα [8]: > 75%
inhibition of TSSK1 (STK22D) [9]: > 75%
minimum fold-selectivity for MRCKβ against all kinases tested (calculated Ki) [10]: 27 times
Kd [11]: 0.98 nM
affinity (MRCKβ Ki determined in-house) higher than the DMPK Kd [12]: 42 fold
EC50 ([16]; read-out: EC50 inhibition of MLC2 phosphorylation, SCC12 cells, 2 hours): 64 nM
higher concentration in skin, repeated 25 μg doses relative to single 10 μg dose ([22]; topical): 2.8 fold
mean concentration in blood [22, 30]: 40 nM
mean concentration in skin [22, 30]: 26000 nM
level in blood after 24 hours ([22]; topical, single 25 μg or 8 X 25 μg): undetectable
concentration in skin 24 hours after final dosing ([22]; topical, single 25 μg or 8 X 25 μg (either regimen)): over 16 μM
compound in blood at experimental endpoint [25]: undetectable
mean concentration in skin at experimental endpoint [25]: > 1000 nM
SMILES: c1cc(-c2c[nH]c3nccc(N4CCC[C@@]5(CCCCN5)C4)c23)ncn1 [BDP9066]
selectivity of pMLC2 inhibition for MRCKβ relative to ROCK1 or ROCK2 [1]: > 100 times
number of cancer types significantly resistant relative to all cancer cell lines [13]: 4
number of cancer types significantly sensitive relative to all cancer cell lines [13]: 8
pS1003 immunoreactivity ([14]; 1 µM): blocked
MRCKα S1003 autophosphorylation in vitro [15]: blocked
recombinant MLC2 phosphorylation by MRCKα in vitro [15]: blocked
increase in cellular potency relative to BDP5290 ([16]; SCC12 cells pMLC2): 5 fold
SCC12 cell viability ([17]; all concentrations up to 0.5 µM): unaffected
decrease in viability ([17]; SCC12 cells, 1 μM): 25%
proportion of irregularly shaped cells ([18]; SCC12, 0.5 μM): increased
proportion of regularly shaped cells ([18]; SCC12, 0.5 μM): reduced proportions
2D cell area ([18]; SCC12, dose range): increased
cell roundness ([18]; SCC12, dose range): decreased
proportion of elongated cells ([18]; SCC12, varying concentrations): did not vary
bundling of filamentous actin at cortical and cytoplasmic regions [19]: reduced
directionality of cell motility [20]: No differences
reduction of accumulated distance travelled [20]: 21%
reduction of mean Euclidean distance travelled [20]: 18%
reduction of mean cell velocity [20]: 21%
decrease in the percentage of invading cells [21]: 50%
epidermal MRCKα pS1003 positive staining [23]: significantly reduced
average papilloma volume per mouse vs DMSO [24]: significantly reduced
total papilloma numbers per mouse vs DMSO [24]: not different
total tumor volume per mouse vs DMSO [24]: significantly reduced
MRCKα pS1003 histoscores in papillomas [26]: reduced
MRCKα pS1003 histoscores in the treated skin area [26]: reduced
MRCKα pS1003 immunohistochemistry staining [26]: significant decreases

inhibition of PKCγ [27]: > 75%
inhibition of DMPK [2]: > 75%
minimum fold-selectivity for MRCKβ against all kinases tested (calculated Ki) [10]: 43 times
Kd [11]: 0.8 nM
affinity (MRCKβ Ki determined in-house) higher than the DMPK Kd [12]: 33 fold
SMILES: c1csc(-c2c[nH]c3nccc(N4CCC[C@@]5(CCCCN5)C4)c23)n1 [BDP8900]
selectivity of pMLC2 inhibition for MRCKβ relative to ROCK1 or ROCK2 [1]: > 562 times
number of cancer types significantly resistant relative to all cancer cell lines [13]: 6
number of cancer types significantly sensitive relative to all cancer cell lines [13]: 10

SMILES: O=C(Nc1cn[nH]c1-c1ccccn1)c1nn(C2CCNCC2)cc1Cl [BDP5290]
pS1003 immunoreactivity ([14]; 3 µM): blocked
MLC phosphorylation [28]: reduced MLC phosphorylation
SCC12 organotypic invasion [29]: inhibited SCC12 organotypic invasion

Reference: paper PMC5901721 (Cancer research, 2018)
